Test results as given in ChEMBL document CHEMBL4354826, “Structure-Based Discovery of SD-36 as a Potent, Selective, and Efficacious PROTAC Degrader of STAT3 Protein” (J Med Chem, 2019).
pIC50, pKi: −log10 of the molar value. Activity calls are given as the source filed them. The calls are words filed in the database; no cut-off is given here.

Assays:
[1] = molecular target: T1, Protein cereblon/Signal transducer and activator of transcription 3 (Homo sapiens, UniProt P40763+Q96SW2); assay: Protac activity at CRBN/STAT3 in human SUDHL1 cells assessed as degradation of STAT3 incubated for 16 hrs by Western blot analysis; format: cell-based
[2] = molecular target: T2, Protein cereblon/Signal transducer and activator of transcription 5B (Homo sapiens) (UniProt P51692+Q96SW2); assay: Protac activity at CRBN/STAT5B in human SUDHL1 cells assessed as degradation of STAT5B at 10 uM incubated for 18 hrs by Western blot analysis; format: cell-based
T2 sequence (P51692 whole entry, looked up): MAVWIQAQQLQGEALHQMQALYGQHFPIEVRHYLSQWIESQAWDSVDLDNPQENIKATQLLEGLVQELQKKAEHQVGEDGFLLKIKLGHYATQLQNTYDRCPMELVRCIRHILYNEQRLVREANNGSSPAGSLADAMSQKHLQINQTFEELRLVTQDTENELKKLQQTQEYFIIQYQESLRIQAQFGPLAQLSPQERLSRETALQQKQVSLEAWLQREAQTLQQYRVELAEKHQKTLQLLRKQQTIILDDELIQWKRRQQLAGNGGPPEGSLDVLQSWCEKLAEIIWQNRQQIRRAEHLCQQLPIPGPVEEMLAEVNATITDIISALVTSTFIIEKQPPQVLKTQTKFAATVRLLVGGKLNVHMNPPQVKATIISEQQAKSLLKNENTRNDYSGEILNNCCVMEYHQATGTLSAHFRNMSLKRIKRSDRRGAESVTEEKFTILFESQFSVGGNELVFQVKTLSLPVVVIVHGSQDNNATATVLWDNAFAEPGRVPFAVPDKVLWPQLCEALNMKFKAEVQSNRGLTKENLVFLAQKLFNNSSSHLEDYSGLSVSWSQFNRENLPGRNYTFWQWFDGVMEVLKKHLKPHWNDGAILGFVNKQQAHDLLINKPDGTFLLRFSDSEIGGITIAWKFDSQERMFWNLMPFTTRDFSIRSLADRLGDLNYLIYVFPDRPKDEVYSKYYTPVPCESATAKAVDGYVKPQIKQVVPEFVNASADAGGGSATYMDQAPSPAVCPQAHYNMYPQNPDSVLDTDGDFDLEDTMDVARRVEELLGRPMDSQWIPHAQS
T2 sequence (Q96SW2 whole entry, looked up): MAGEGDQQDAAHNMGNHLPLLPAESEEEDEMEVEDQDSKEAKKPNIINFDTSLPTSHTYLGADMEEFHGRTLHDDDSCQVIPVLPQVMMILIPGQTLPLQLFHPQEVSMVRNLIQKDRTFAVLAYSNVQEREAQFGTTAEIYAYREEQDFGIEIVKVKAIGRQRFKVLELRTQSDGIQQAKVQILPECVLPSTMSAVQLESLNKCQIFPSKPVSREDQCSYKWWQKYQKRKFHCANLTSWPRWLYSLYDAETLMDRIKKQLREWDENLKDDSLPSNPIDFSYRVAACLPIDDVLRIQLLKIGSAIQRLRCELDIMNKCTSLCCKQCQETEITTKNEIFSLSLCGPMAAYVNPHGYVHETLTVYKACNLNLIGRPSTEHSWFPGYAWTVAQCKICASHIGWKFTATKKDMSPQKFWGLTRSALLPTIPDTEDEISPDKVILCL
How it was run: (§1)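 SU-DHL-1 cells treated 18 h with test compound at 0.01–10 μM, or control compounds at 10 μM. Lysates separated by SDS–PAGE, transferred to PVDF, blocked 1 h in 5% blocker/TBST, probed for each STAT protein, and detected by chemiluminescence.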

[3] = molecular target: T1, Protein cereblon/Signal transducer and activator of transcription 3; assay: Protac activity at CRBN/STAT3 in human MOLM16 cells assessed as degradation of STAT3 at 10 uM incubated for 4 hrs by Western blot analysis; format: cell-based
How it was run: (§2)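 Molm-16 cells treated 4 h with test compound at 0.01–10 μM, or control compounds at 10 μM. Lysates separated by SDS–PAGE, transferred to PVDF, blocked 1 h in 5% blocker/TBST, probed for each STAT protein, and detected by chemiluminescence.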
Target sequence in this assay (P40763 2-770 limits assumed): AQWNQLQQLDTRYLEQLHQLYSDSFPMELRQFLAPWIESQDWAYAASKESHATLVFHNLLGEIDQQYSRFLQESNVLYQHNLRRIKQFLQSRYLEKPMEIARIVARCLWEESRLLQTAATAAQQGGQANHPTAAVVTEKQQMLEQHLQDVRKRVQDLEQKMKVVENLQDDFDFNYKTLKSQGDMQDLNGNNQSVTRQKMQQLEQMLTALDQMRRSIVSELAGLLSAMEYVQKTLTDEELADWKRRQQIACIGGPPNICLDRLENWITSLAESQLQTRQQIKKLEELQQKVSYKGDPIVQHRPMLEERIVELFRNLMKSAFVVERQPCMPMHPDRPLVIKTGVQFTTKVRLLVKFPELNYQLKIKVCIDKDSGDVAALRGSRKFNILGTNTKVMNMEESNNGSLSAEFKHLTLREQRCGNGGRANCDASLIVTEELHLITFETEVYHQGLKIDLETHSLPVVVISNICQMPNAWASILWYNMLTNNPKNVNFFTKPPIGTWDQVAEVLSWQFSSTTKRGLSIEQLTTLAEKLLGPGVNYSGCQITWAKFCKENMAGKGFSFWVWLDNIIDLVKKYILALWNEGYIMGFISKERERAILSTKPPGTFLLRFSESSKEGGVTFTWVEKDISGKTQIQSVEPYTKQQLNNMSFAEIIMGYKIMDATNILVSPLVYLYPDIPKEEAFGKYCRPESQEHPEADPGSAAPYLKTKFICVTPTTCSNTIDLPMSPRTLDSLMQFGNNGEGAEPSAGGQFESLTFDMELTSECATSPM
Target sequence in this assay (Q96SW2 whole entry partner): as the sequence (Q96SW2 whole entry, looked up) above

SU-DHL-1 = assay: Antiproliferative activity against human SUDHL1 cells assessed as reduction in cell viability incubated for 4 days by cell-titer glo luminescent assay; format: functional, cell-based; settings: SU-DHL-1, 96 h
How it was run: (§3)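 Viability assay: cells incubated with serially diluted compounds for 4 days, viability read by CellTiter-Glo luminescence; IC50 from concentration–response.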

[4] = molecular target: T3, Protein cereblon/Signal transducer and activator of transcription 6 (Homo sapiens) (UniProt P42226+Q96SW2); assay: Protac activity at CRBN/STAT6 in human SUDHL1 cells assessed as degradation of STAT6 at 10 uM incubated for 18 hrs by Western blot analysis; format: cell-based
How it was run: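 SU-DHL-1 cells exposed to compound over 0.01–10 μM, or controls at 10 μM, for 18 h. Lysates separated by SDS–PAGE and transferred to PVDF. Membranes blocked 1 h in 5% blocker/TBST, probed with primary then secondary antibodies, and developed by chemiluminescence for STAT1, STAT2, STAT4, STAT5A/B, STAT6 and STAT3.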

[5] = molecular target: T4, Protein cereblon/Signal transducer and activator of transcription 5A (Homo sapiens) (UniProt P42229+Q96SW2); assay: Protac activity at CRBN/STAT5A in human SUDHL1 cells assessed as degradation of STAT5A at 10 uM incubated for 18 hrs by Western blot analysis; format: cell-based; how it was run: as §1
[6] = molecular target: T4, Protein cereblon/Signal transducer and activator of transcription 5A (Homo sapiens); assay: Protac activity at CRBN/STAT5A in human MOLM16 cells assessed as degradation of STAT5A at 10 uM incubated for 4 hrs by Western blot analysis; format: cell-based; how it was run: as §2
[7] = Antiproliferative activity against human MOLM16 cells assessed as reduction in cell viability incubated for 4 days by cell-titer glo luminescent assay; format: functional, cell-based; settings: MOLM16, 96 h; how it was run: as §3
[8] = molecular target: T2, Protein cereblon/Signal transducer and activator of transcription 5B (Homo sapiens); assay: Protac activity at CRBN/STAT5B in human MOLM16 cells assessed as degradation of STAT5B at 10 uM incubated for 4 hrs by Western blot analysis; format: cell-based; how it was run: as §2
[9] = molecular target: T1, Protein cereblon/Signal transducer and activator of transcription 3; assay: Protac activity at CRBN/STAT3 in human SUDHL1 cells assessed as degradation of STAT3 upto 10 uM incubated for 16 hrs by Western blot analysis; format: cell-based
Target sequence in this assay (P40763 2-770 limits assumed): as the sequence (P40763 2-770 limits assumed) above
Target sequence in this assay (Q96SW2 whole entry partner): as the sequence (Q96SW2 whole entry, looked up) above

[10] = molecular target: T5, Protein cereblon/Signal transducer and activator of transcription 4 (Homo sapiens) (UniProt Q96SW2+Q14765); assay: Protac activity at CRBN/STAT4 in human SUDHL1 cells assessed as degradation of STAT4 at 10 uM incubated for 18 hrs by Western blot analysis; format: cell-based; how it was run: as §1
T5 sequence (Q14765 whole entry, looked up): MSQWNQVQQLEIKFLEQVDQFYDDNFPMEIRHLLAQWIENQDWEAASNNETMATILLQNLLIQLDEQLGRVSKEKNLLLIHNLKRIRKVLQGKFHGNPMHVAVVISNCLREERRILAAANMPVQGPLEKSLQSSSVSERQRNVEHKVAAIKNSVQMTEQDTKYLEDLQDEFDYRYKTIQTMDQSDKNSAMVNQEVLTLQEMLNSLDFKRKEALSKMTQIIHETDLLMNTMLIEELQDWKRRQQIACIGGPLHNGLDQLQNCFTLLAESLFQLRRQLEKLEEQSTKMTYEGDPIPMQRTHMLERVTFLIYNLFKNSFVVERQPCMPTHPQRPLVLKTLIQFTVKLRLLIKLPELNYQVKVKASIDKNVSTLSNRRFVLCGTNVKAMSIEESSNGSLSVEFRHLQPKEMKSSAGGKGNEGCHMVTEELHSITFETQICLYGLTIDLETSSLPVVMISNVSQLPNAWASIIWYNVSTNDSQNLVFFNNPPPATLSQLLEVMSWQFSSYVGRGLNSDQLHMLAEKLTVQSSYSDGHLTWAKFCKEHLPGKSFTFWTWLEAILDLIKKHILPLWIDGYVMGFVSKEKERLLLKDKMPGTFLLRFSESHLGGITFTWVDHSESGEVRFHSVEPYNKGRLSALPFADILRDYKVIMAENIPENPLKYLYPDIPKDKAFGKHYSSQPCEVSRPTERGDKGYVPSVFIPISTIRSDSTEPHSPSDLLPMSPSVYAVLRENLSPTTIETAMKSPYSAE
T5 sequence (Q96SW2 whole entry, looked up): as the sequence (Q96SW2 whole entry, looked up) above

[11] = molecular target: T1, Protein cereblon/Signal transducer and activator of transcription 3; assay: Protac activity at CRBN/STAT3 in human MOLM16 cells assessed as degradation of STAT3 up to 10 uM incubated for 4 hrs by Western blot analysis; format: cell-based
How it was run: (§4)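 Molm-16 cells treated 4 h with serially diluted compound. Lysates immunoblotted (SDS–PAGE, PVDF, 5% blocker/TBST, chemiluminescence) for total STAT3 and pSTAT3 Y705. DC50 taken as the concentration reducing total STAT3 by 50%.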
Target sequence in this assay (P40763 2-770 limits assumed): as the sequence (P40763 2-770 limits assumed) above
Target sequence in this assay (Q96SW2 whole entry partner): as the sequence (Q96SW2 whole entry, looked up) above

[12] = molecular target: T6, Protein cereblon/Signal transducer and activator of transcription 1-alpha/beta (Homo sapiens) (UniProt P42224+Q96SW2); assay: Protac activity at CRBN/STAT1 in human SUDHL1 cells assessed as degradation of STAT1 at 10 uM incubated for 18 hrs by Western blot analysis; format: cell-based; how it was run: as §1
[13] = molecular target: T5, Protein cereblon/Signal transducer and activator of transcription 4 (Homo sapiens); assay: Protac activity at CRBN/STAT4 in human MOLM16 cells assessed as degradation of STAT4 at 10 uM incubated for 4 hrs by Western blot analysis; format: cell-based; how it was run: as §2
[14] = molecular target: T7, Protein cereblon/Signal transducer and activator of transcription 2 (Homo sapiens) (UniProt Q96SW2+P52630); assay: Protac activity at CRBN/STAT2 in human SUDHL1 cells assessed as degradation of STAT2 at 10 uM incubated for 18 hrs by Western blot analysis; format: cell-based; how it was run: as §1
[15] = molecular target: T6, Protein cereblon/Signal transducer and activator of transcription 1-alpha/beta (Homo sapiens); assay: Protac activity at CRBN/STAT1 in human MOLM16 cells assessed as degradation of STAT1 at 10 uM incubated for 4 hrs by Western blot analysis; format: cell-based; how it was run: as §2
[16] = molecular target: T1, Protein cereblon/Signal transducer and activator of transcription 3; assay: Protac activity at CRBN/STAT3 in human SUDHL1 cells assessed as degradation of phosphorylated STAT3 Y705 upto 10 uM incubated for 16 hrs by Western blot analysis; format: cell-based
Target sequence in this assay (P40763 2-770 limits assumed): as the sequence (P40763 2-770 limits assumed) above
Target sequence in this assay (Q96SW2 whole entry partner): as the sequence (Q96SW2 whole entry, looked up) above

[17] = molecular target: T3, Protein cereblon/Signal transducer and activator of transcription 6 (Homo sapiens); assay: Protac activity at CRBN/STAT6 in human MOLM16 cells assessed as degradation of STAT6 at 10 uM incubated for 4 hrs by Western blot analysis; format: cell-based; how it was run: as §2
[18] = molecular target: T7, Protein cereblon/Signal transducer and activator of transcription 2 (Homo sapiens); assay: Protac activity at CRBN/STAT2 in human MOLM16 cells assessed as degradation of STAT2 at 10 uM incubated for 4 hrs by Western blot analysis; format: cell-based; how it was run: as §2
[19] = molecular target: T1, Protein cereblon/Signal transducer and activator of transcription 3; assay: Protac activity at CRBN/STAT3 in human SUDHL1 cells assessed as degradation of STAT3 at 10 uM incubated for 18 hrs by Western blot analysis; format: cell-based; how it was run: as §1
Target sequence in this assay (P40763 2-770 limits assumed): as the sequence (P40763 2-770 limits assumed) above
Target sequence in this assay (Q96SW2 whole entry partner): as the sequence (Q96SW2 whole entry, looked up) above

[20] = molecular target: T1, Protein cereblon/Signal transducer and activator of transcription 3; assay: Protac activity at CRBN/STAT3 in human MOLM16 cells assessed as degradation of STAT3 incubated for 4 hrs by Western blot analysis; format: cell-based; how it was run: as §4
Mus musculus = assay: In vivo degradation of STAT3 in CD1 mouse at 25 mg/kg, iv measured upto 48 hrs by Western blot analysis; format: functional, organism-based
How it was run: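 Female CD-1 mice given a single intravenous dose in 10% PEG400 + 90% PBS, or vehicle. Euthanized at set time points. Spleen harvested and lysates immunoblotted for STAT3.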

[21] = molecular target: T1, Protein cereblon/Signal transducer and activator of transcription 3; assay: Protac activity at CRBN/STAT3 in human MOLM16 cells assessed as degradation of phosphorylated STAT3 Y705 at 1 uM incubated for 4 hrs by Western blot analysis; format: cell-based; how it was run: as §4
Target sequence in this assay (P40763 2-770 limits assumed): as the sequence (P40763 2-770 limits assumed) above
Target sequence in this assay (Q96SW2 whole entry partner): as the sequence (Q96SW2 whole entry, looked up) above

[22] = molecular target: T1, Protein cereblon/Signal transducer and activator of transcription 3; assay: Protac activity at CRBN/STAT3 in human MOLM16 cells assessed as degradation of STAT3 at 1 uM incubated for 4 hrs by Western blot analysis; format: cell-based; how it was run: as §4
[23] = molecular target: T8, Signal transducer and activator of transcription 3 (Homo sapiens, UniProt P40763); assay: Binding affinity to recombinant human His/SUMO-tagged STAT3 (127 to 688 residues) expressed in Escherichia coli Rosetta (DE3) incubated for 1 hr by fluorescence polarization assay
T8 sequence (P40763 whole entry, the tested form may be a part): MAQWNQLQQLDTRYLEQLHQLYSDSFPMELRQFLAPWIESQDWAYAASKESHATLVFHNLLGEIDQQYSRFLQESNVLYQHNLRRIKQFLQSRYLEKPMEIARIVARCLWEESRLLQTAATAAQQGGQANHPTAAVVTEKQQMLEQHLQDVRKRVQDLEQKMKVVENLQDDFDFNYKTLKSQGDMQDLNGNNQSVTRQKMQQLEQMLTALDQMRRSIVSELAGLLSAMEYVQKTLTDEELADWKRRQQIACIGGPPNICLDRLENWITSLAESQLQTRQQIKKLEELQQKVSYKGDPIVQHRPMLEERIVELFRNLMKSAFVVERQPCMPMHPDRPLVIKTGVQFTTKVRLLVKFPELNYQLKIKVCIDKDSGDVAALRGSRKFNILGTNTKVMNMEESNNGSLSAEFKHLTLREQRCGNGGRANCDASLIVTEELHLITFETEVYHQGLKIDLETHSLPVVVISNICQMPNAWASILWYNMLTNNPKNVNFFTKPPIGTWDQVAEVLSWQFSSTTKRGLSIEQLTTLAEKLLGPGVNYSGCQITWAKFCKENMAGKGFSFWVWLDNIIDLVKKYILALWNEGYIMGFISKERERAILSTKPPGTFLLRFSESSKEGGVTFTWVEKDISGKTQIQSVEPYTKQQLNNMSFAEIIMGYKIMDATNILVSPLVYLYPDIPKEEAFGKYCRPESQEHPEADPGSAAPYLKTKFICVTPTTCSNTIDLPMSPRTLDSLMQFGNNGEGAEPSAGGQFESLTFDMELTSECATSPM

[24] = molecular target: T8, Signal transducer and activator of transcription 3; assay: Binding affinity to STAT3 (unknown origin)
[25] = molecular target: T1, Protein cereblon/Signal transducer and activator of transcription 3; assay: Protac activity at CRBN/STAT3 in human SUDHL1 cells assessed as degradation of STAT3 upto 5 uM incubated for 16 hrs by Western blot analysis; format: cell-based
[26] = molecular target: T1, Protein cereblon/Signal transducer and activator of transcription 3; assay: Protac activity at CRBN/STAT3 in human SUDHL1 cells assessed as degradation of phosphorylated STAT3 Y705 upto 5 uM incubated for 16 hrs by Western blot analysis; format: cell-based

SMILES	DC50 [1] [nM]	Activity [2]	Activity [3]	pIC50 (SU-DHL-1)	Activity [4]	Activity [5]	Activity [6]	pIC50 [7]	Activity [8]	Activity [9]	Activity [10]	Activity [12]	Activity [13]	Activity [14]	Activity [15]	Activity [16]	Activity [17]	Activity [18]	Activity [19]	DC50 [20] [nM]	also measured
CN1C(=O)CCC(N2Cc3c(C#CCCCCCC(=O)N4CC[C@H]5CC[C@@H](C(=O)N[C@@H](CCC(N)=O)C(=O)NC(c6ccccc6)c6ccccc6)N5C(=O)[C@@H](NC(=O)c5cc6cc(C(F)(F)P(=O)(O)O)ccc6[nH]5)C4)cccc3C2=O)C1=O (stereo partly specified)	> 10000	inactive	inactive	< 5.00	inactive	inactive	inactive	5.28	inactive	inactive	inactive	inactive	inactive	inactive	inactive	inactive	inactive	inactive	inactive	> 10000	Activity [11]: 0%
NC(=O)CC[C@H](NC(=O)[C@@H]1CC[C@@H]2CCN(C(=O)NCCCCC#Cc3cccc4c3CN(C3CCC(=O)NC3=O)C4=O)C[C@H](NC(=O)c3cc4cc(C(F)(F)P(=O)(O)O)ccc4[nH]3)C(=O)N21)C(=O)NC(c1ccccc1)c1ccccc1 (stereo partly specified)	11			6.37				7.04												50	Activity (Mus musculus): Active
CC(=O)N1CC[C@H]2CC[C@@H](C(=O)N[C@@H](CCC(N)=O)C(=O)NC(c3ccccc3)c3ccccc3)N2C(=O)[C@@H](NC(=O)c2cc3cc(C(F)(F)P(=O)(O)O)ccc3[nH]2)C1	> 10000	inactive	inactive	< 5.00	inactive	inactive	inactive	5.19	inactive	inactive	inactive	inactive	inactive	inactive	inactive	inactive	inactive	inactive	inactive	> 10000	Activity [21]: inactive; Activity [22]: inactive; pKi [23]: 7.85
NC(=O)CC[C@H](NC(=O)[C@@H]1CC[C@@H]2CCCC[C@H](NC(=O)c3cc4cc(CP(=O)(O)O)ccc4[nH]3)C(=O)N21)C(=O)NCc1ccccc1																					pKi [24]: 6.12
NC(=O)CC[C@H](NC(=O)[C@@H]1CC[C@@H]2CCN(C(=O)CCCCCC#Cc3cccc4c3C(=O)N(C3CCC(=O)NC3=O)C4=O)C[C@H](NC(=O)c3cc4cc(C(F)(F)P(=O)(O)O)ccc4[nH]3)C(=O)N21)C(=O)NC(c1ccccc1)c1ccccc1 (stereo partly specified)	> 10000			< 5.00				6.24												3540	Activity [25]: inactive; Activity [26]: inactive
